This passage reports IC50, Activity and viability results from ChEMBL document CHEMBL5331146, “Evaluating Alkaline Phosphatase-Instructed Self-Assembly of d-Peptides for Selectively Inhibiting Ovarian Cancer Cells” (J Med Chem, 2023).

Molecules are shown by their SMILES. Calls of active or inactive are those of the source. Square brackets hold non-standard residues; d marks the D form. Peptide text beside a SMILES is read from it. * marks the point of attachment. d(pY) = N[C@H](Cc1ccc(OP(=O)(O)O)cc1)C(=O)O; Acetyl(2-naphthyl) = O=C(Cc1ccc2ccccc2c1)*

In experiment [1] the test system is OVSAHO. Nature of the experiment: Cytotoxicity against human OVSAHO cells assessed as inhibition of cell growth incubated for 72 hrs by MTT assay. It is filed as functional, cell-based. The method, boiled down:
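OVSAHO cells incubated 72 h with each EISA substrate across a concentration series; viability measured and IC50 derived.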
(Formazan colour is commonly taken as a measure of viable cells.)

In experiment [2] the test system is OVSAHO. The experiment is described as follows: Cytotoxicity against human OVSAHO cells assessed as enhancement in cell growth inhibition at 20 uM incubated for 24 hrs in presence of 50 to 200 nM methyl (5R,7R,8S)-7-hydroxy-8-methyl-15-oxo-5,6,7,8,14,15-hexahydro-13H-16-oxa-4b,8a,14-triaza-5,8-methanodibenzo[b,h]cycloocta[jkl]cyclopenta[e]-as-indacene-7-carboxylate by MTT assay. It is filed as functional, cell-based. A digest of the protocol: (§1)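 OVSAHO cells are co-treated for 24 h with the EISA substrate at a fixed 20 μM plus the partner drug over its concentration range. Viability is compared with substrate alone and drug alone. Significance is given as p thresholds (ns, *, **, ***).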

The subject of experiment [3] is OVSAHO. Nature of the experiment: Cytotoxicity against human OVSAHO cells assessed as enhancement in cell growth inhibition at 10 to 20 uM incubated for 24 to 72 hrs in presence of doxorubicin by MTT assay. It is filed as functional, cell-based. Conditions: dose 10-20 µM, time 24-72 hrs. The method, boiled down: (§2)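 OVSAHO cells are exposed to a series of substrate concentrations combined with doxorubicin, alongside each agent alone. Viability is read at 24 h, 48 h and 72 h. Single-agent doxorubicin was also run at 1.25, 2.5 and 5 μM. Significance is given as p thresholds.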

For experiment [4], the system named is OVSAHO. Nature of the experiment: Cytotoxicity against human OVSAHO cells assessed as enhancement in cell growth inhibition at 20 uM incubated for 24 hrs in presence of 25 to 50 uM Bortezomib by MTT assay. It is filed as functional, cell-based. The method, boiled down: as §1
The test system of experiment [5] is OVSAHO. The experiment is described as follows: Cytotoxicity against human OVSAHO cells assessed as enhancement in cell growth inhibition at 20 uM incubated for 24 hrs in presence of 2.5 to 10 uM paclitaxel by MTT assay. In kind it is functional, cell-based. A digest of the protocol: as §1
Experiment [6] can be described thus: Cytotoxicity against mouse GEMM 4306 cells assessed as inhibition of cell growth incubated for 72 hrs by MTT assay. It is filed as functional, cell-based. Conditions: GEMM 4306, 72 h. A digest of the protocol:
(§3)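 Cell viability after 72 h continuous exposure of each ovarian or CHO cell line to the substrate over a concentration series. IC50 is taken from the 72 h viability curves.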

Experiment [7] in a line: Cytotoxicity against human A2780-Res cells assessed as inhibition of cell growth incubated for 72 hrs by MTT assay. In kind it is functional, cell-based. A digest of the protocol:
as §3

The test system of experiment [8] is OVSAHO. The experiment is described as follows: Cytotoxicity against human OVSAHO cells assessed as enhancement in cell growth inhibition at <5 uM incubated for 24 to 72 hrs in presence of doxorubicin by MTT assay. In kind it is functional, cell-based. Conditions: time 24-72 hrs. The method, boiled down: as §2
The subject of experiment [9] is OVSAHO. Nature of the experiment: Cytotoxicity against human OVSAHO cells assessed as enhancement in cell growth inhibition at 20 uM incubated for 24 hrs in presence of 25 to 50 uM talazoparib by MTT assay. In kind it is functional, cell-based. A digest of the protocol:
as §1

Experiment [10] in a line: Cytotoxicity against CHOK cells assessed as inhibition of cell growth incubated for 72 hrs by MTT assay. It is filed as functional, cell-based. As to conditions: Cricetulus griseus. A digest of the protocol:
as §3

For experiment [11], the system named is OVSAHO. Nature of the experiment: Cytotoxicity against human OVSAHO cells assessed as cell viability at 20 uM incubated for 24 hrs in presence of doxorubicin by MTT assay (reference value: 120%). It is filed as functional. As to conditions: read-out: Activity.
Experiment [12] relates to OVSAHO. Nature of the experiment: Cytotoxicity against human OVSAHO cells assessed as enhancement in cell growth inhibition at 20 uM incubated for 24 hrs in presence of 1 to 20 uM ethyl (2-((cyanocarbonyl)(2,4-dimethoxyphenyl)amino)-2-(thiophen-2-yl)acetyl)glycinate by MTT assay. It is filed as functional, cell-based. A digest of the protocol: as §1
Experiment [13] has as its system OVSAHO. Nature of the experiment: Cytotoxicity against human OVSAHO cells assessed as enhancement in cell growth inhibition at 20 uM incubated for 24 hrs in presence of 0.5 to 2 uM 2-((4-(cyclopropanecarbonyl)piperazin-1-yl)methyl)benzo[d]isothiazol-3(2H)-one by MTT assay. It is filed as functional, cell-based. A digest of the protocol:
as §1

Experiment [14] concerns OVSAHO. The experiment is described as follows: Cytotoxicity against human OVSAHO cells assessed as enhancement in cell growth inhibition at 20 uM incubated for 24 hrs in presence of 1.25 to 5 uM 3-((4-(tert-butyl)phenyl)sulfonyl)acrylonitrile by MTT assay. It is filed as functional, cell-based. A digest of the protocol: as §1
Experiment [15] deals with OVSAHO. The experiment is described as follows: Cytotoxicity against human OVSAHO cells assessed as enhancement in cell growth inhibition at 20 uM incubated for 24 hrs in presence of 1.25 to 2.5 uM cisplatin by MTT assay. In kind it is functional, cell-based. The method, boiled down: as §1
The subject of experiment [16] is OVSAHO. Nature of the experiment: Cytotoxicity against human OVSAHO cells assessed as inhibition of cell growth at 1.25 to 5 uM incubated for 24 hrs by MTT assay relative to control. In kind it is functional. Conditions: dose 1.25-5 µM. More on the design: scale not given: the % may be the effect or the level left. The method, boiled down: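 OVSAHO cells treated with doxorubicin alone at 1.25, 2.5 and 5 μM for 24 h; cell viability measured.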

For `COC(=O)CC[C@@H](NC(=O)[C@@H](Cc1ccc(OP(=O)(O)O)cc1)NC(=O)[C@@H](Cc1ccccc1)NC(=O)[C@@H](Cc1ccccc1)NC(=O)[C@@H](CC(C)C)NC(=O)Cc1ccc2ccccc2c1)C(=O)OC`, the concentration for half-maximal inhibition (IC50) in experiment [1] was more than 200 µM.
On to `COC(=O)CC[C@@H](NC(=O)[C@@H](Cc1ccc(OP(=O)(O)O)cc1)NC(=O)[C@@H](Cc1ccccc1)NC(=O)[C@@H](Cc1ccccc1)NC(=O)[C@H](CC(C)C)NC(=O)Cc1ccc2ccccc2c1)C(=O)OC`, for which the IC50 in experiment [1] is 46.9 µM.
`COC(=O)CC[C@@H](NC(=O)[C@@H](Cc1ccc(OP(=O)(O)O)cc1)NC(=O)[C@@H](Cc1ccccc1)NC(=O)[C@@H](Cc1ccccc1)NC(=O)[C@@H](Cc1ccccc1)NC(=O)Cc1ccc2ccccc2c1)C(=O)OC`: the IC50 in [1] was more than 200 µM.
Take `COC(=O)CC[C@@H](NC(=O)[C@@H](Cc1ccc(OP(=O)(O)O)cc1)NC(=O)[C@H](CC(C)C)NC(=O)[C@@H](Cc1ccccc1)NC(=O)[C@@H](Cc1ccccc1)NC(=O)Cc1ccc2ccccc2c1)C(=O)OC`: the IC50 in [1] amounted to 70.5 µM.
Turning to `COC(=O)CC[C@@H](NC(=O)[C@@H](Cc1ccc(OP(=O)(O)O)cc1)NC(=O)[C@@H](Cc1ccccc1)NC(=O)[C@@H](Cc1ccccc1)NC(=O)Cc1ccc2ccccc2c1)C(=O)OC` ({Acetyl(2-naphthyl)}-[dF][dF][d(pY)][dE](OMe)-OMe), the outcome in experiment [2], in experiment [3], in experiment [14] and in experiment [15] was Active. Also, the outcome in [4], in [5], in experiment [8], in experiment [9], in experiment [12] and in experiment [13] was inactive. Further, the 50% inhibitory concentration (IC50) in experiment [6], in experiment [7] and in experiment [10] was more than 200 µM throughout. Moreover, in experiment [11], the viability at 20 µM stood at 20%.
On to `COc1cccc2c1C(=O)c1c(O)c3c(c(O)c1C2=O)C[C@@](O)(C(=O)CO)C[C@@H]3O[C@H]1C[C@H](N)[C@H](O)[C@H](C)O1` [DOXORUBICIN], for which, in experiment [16], the Activity was approximately 75%.

In general, IC50 refers to the midpoint of a concentration-inhibition curve.
